Laboratory results published in ChEMBL document CHEMBL3588770, “Novel spirohydantoin derivative as a potent multireceptor-active antipsychotic and antidepressant agent” (Bioorg Med Chem, 2015).
Blank lines part the entries; values can stand above or below the compound they belong to. Calls of active or inactive are those of the source. The calls are words filed in the database; no cut-off is given here.

Legend:
[1] = target: Histamine H1 receptor (Homo sapiens) (UniProt P35367); experiment: Agonist activity at human recombinant H1 receptor expressed in HEK-293 cells assessed as intracellular Ca2+ release at 1 uM by fluorimetry; format: functional, cell-based; details: HEK293
Sequence of Histamine H1 receptor (Homo sapiens) (P35367 whole entry): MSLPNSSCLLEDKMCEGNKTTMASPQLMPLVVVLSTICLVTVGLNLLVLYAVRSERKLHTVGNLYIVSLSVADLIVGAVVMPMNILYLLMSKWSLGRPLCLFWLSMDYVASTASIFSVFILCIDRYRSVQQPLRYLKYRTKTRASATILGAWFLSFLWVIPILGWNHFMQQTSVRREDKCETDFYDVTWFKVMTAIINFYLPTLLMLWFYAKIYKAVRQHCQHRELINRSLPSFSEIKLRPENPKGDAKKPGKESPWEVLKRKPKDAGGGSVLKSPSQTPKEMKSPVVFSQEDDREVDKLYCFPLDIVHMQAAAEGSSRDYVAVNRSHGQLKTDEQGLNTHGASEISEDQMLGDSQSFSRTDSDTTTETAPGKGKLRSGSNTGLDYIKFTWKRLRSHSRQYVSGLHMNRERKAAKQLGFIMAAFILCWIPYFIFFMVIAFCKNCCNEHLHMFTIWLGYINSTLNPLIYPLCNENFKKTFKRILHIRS
Summary of the method: (§1)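 Functional assays run by a contract lab on CHO or HEK-293 cells stably expressing the human receptor. Read-out was intracellular cAMP, IP1 or Ca2+ release. A single test concentration of 1.0E-06 was used, in duplicate. Data are mean % of the control response.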

[2] = target: T1, Alpha-2C adrenergic receptor (Homo sapiens) (UniProt P18825); experiment: Antagonist activity at human recombinant alpha2C adrenoceptor expressed in CHO cells assessed as inhibition of epinephrine-induced intracellular cAMP release at 1 uM by HTRF assay; format: functional, cell-based; summary of the method: as §1
T1 sequence (whole entry): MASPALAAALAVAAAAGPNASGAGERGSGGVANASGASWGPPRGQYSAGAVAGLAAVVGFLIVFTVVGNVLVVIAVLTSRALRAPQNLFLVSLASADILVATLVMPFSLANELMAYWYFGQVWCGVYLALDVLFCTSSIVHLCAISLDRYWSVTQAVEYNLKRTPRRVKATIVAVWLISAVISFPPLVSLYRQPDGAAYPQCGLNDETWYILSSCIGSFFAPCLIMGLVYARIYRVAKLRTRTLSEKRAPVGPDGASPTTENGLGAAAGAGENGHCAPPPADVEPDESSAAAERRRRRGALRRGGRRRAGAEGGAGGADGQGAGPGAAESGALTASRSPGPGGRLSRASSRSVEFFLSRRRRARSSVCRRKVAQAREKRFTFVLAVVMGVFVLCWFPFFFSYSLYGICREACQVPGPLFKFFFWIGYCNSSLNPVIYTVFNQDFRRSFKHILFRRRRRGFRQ

Mus musculus [3] = experiment: Toxicity in ip dosed spontaneous locomotor activity CD-1 mouse model assessed as dose required to cause sedation; format: organism-based; details: in vivo
Summary of the method: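 CD-1 mice, 8-10 per dose, with compound given i.p. in 1% Tween 80 suspension 60 min before testing. After 30 min habituation in individual cages, ambulation (channel crossings) was counted over 1 h, recorded every 5 min. Mean ± SEM, one-way ANOVA with Bonferroni test.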

Mus musculus [4] = experiment: In vivo partial agonist activity at 5HT1A receptor in CD-1 mouse assessed as change in body temperature at 10 mg/kg, ip measured after 90 mins (reference value: -0.1 degC); format: functional, organism-based
Summary of the method: (§2)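 Male CD-1 mice, 7-9 per dose, compound suspended in 1% aqueous Tween 80 and given i.p. at 10 ml/kg. Rectal temperature was taken by thermometer 30, 60, 90 and 120 min after dosing. Change (Δt) is expressed against basal temperature measured at the start. Mean ± SEM, one-way ANOVA with Bonferroni test.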

Mus musculus [5] = experiment: In vivo partial agonist activity at 5HT1A receptor in CD-1 mouse assessed as change in body temperature at 10 mg/kg, ip administered 15 mins after 5HT1A receptor antagonist WAY100635 injection measured after 60 mins (reference value: -0.1 degC); format: functional, organism-based
Summary of the method: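 Male CD-1 mice, 7-9 per dose. WAY 100635 (0.3 mg/kg) was given 15 min before the compound i.p. Rectal temperature was recorded 30 and 60 min after the compound, as the change from basal temperature.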

Mus musculus [6] = experiment: In vivo partial agonist activity at 5HT1A receptor in CD-1 mouse assessed as change in body temperature at 5 mg/kg, ip measured after 120 mins (reference value: -0.1 degC); format: functional, organism-based; summary of the method: as §2
Mus musculus [7] = experiment: Antipsychotic activity in CD-1 mouse assessed as inhibition of D-amphetamine-induced hyperlocomotor activity at 0.156 to 0.625 mg/kg, ip; format: functional, organism-based
Summary of the method: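 Male CD-1 mice, 8-10 per dose. d-Amphetamine was given s.c. 30 min pretest; test compound i.p. 60 min pretest in 1% Tween 80. After 30 min habituation in the activity monitor, ambulation crossings were counted for 1 h, recorded every 5 min.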

Mus musculus [8] = species: Mus musculus; experiment: Ratio of MED for catalepsy in CD-1 mouse to ED50 for antipsychotic activity in CD-1 mouse
Mus musculus [9] = experiment: In vivo partial agonist activity at 5HT1A receptor in CD-1 mouse assessed as change in body temperature at 5 mg/kg, ip measured after 30 mins (reference value: -0.1 degC); format: functional, organism-based; summary of the method: as §2
Mus musculus [10] = experiment: In vivo antagonist activity at D2 receptor in ip dosed Swiss albino mouse assessed as inhibition of apomorphine-induced climbing behaviour administered 10 mins prior to apomophine injection measured after 20 mins; format: functional
Summary of the method: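 Male Swiss albino mice, 5-6 per dose, in metal-bar cages. Compound i.p. was followed 10 min later by apomorphine 3 mg/kg i.p. Climbing time (2–4 paws on the wall) was measured for 2 min starting 20 min after apomorphine. ID50 is the dose inhibiting climbing by 50%.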

Mus musculus [11] = experiment: In vivo partial agonist activity at 5HT1A receptor in CD-1 mouse assessed as change in body temperature at 10 mg/kg, ip measured after 120 mins (reference value: -0.1 degC); format: functional, organism-based
Summary of the method: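 Male CD-1 mice, 7-9 per dose, dosed i.p. Rectal temperature was recorded at 30, 60, 90 and 120 min. Results are the change from basal temperature taken at the start of the experiment.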

Mus musculus [12] = experiment: In vivo partial agonist activity at 5HT1A receptor in CD-1 mouse assessed as change in body temperature at 5 mg/kg, ip measured after 60 mins (reference value: -0.1 degC); format: functional, organism-based; summary of the method: as §2
Rattus norvegicus = experiment: Inhibition of 8-OH-DPAT-induced lower lip retraction in Wistar rat at 5 to 40 mg/kg, ip administered 45 mins before 8-OH-DPAT administration; format: functional, organism-based
Summary of the method: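 Wistar rats, 5-6 per dose, given compound i.p. (1% Tween 80 suspension) 45 min before 8-OH-DPAT (1 mg/kg). Lower lip retraction was scored 15, 30 and 45 min after 8-OH-DPAT on a 0/0.5/1 scale (incisor visibility), giving a maximum total of 3. Mean ± SEM, ANOVA with Bonferroni test.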

Mus musculus [13] = experiment: Anti-depressant like activity in Swiss albino mouse assessed as shortening of immobility time at 2.5 mg/kg, ip by forced swim test; format: functional
Summary of the method: (§3)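 Forced swim test in male Swiss albino mice, 7-9 per dose. Compound was given i.p. in 1% Tween 80 at 10 ml/kg, 60 min pretest. Mice swam for 6 min in a cylinder with 6 cm of water at 23-25 °C. Immobility was scored over the last 4 min. Analysis was one-way ANOVA with Bonferroni.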

Mus musculus [14] = experiment: In vivo agonist activity at D2 receptor in ip dosed Swiss albino mouse assessed as induction of climbing behaviour; format: functional, organism-based
Mus musculus [15] = experiment: Anti-depressant like activity in Swiss albino mouse assessed as shortening of immobility time at 5 mg/kg, ip by forced swim test; format: functional; summary of the method: as §3
Mus musculus [16] = experiment: In vivo partial agonist activity at 5HT1A receptor in CD-1 mouse assessed as change in body temperature at 5 mg/kg, ip measured after 90 mins (reference value: -0.1 degC); format: functional, organism-based; summary of the method: as §2
Mus musculus [17] = experiment: In vivo agonist activity at 5HT2A receptor in Swiss albino mouse assessed as induction of head twitch response at 5 to 40 mg/kg, ip; format: functional, organism-based
Mus musculus [18] = experiment: In vivo antagonist activity at 5HT2A receptor in ip dosed Swiss albino mouse assessed as inhibition of (+/-)-DOI-induced head twitch response; format: functional
Summary of the method: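 Male Swiss albino mice, 5-6 per dose, habituated 20 min in glass cages. Compound was given i.p. 60 min pretest. Head twitches were induced by (±)DOI 2.5 mg/kg and counted for 20 min. ID50 is the dose inhibiting twitches by 50%.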

Activity [1]: -2%
inhibition [2]: 69%
Structure (SMILES): COc1ccccc1N1CCN(CCCCN2C(=O)NC3(CCc4ccccc43)C2=O)CC1 (stereo unspecified)

Activity [1]: -2%
inhibition [2]: 79%
Structure (SMILES): COc1ccccc1N1CCN(CCCCN2C(=O)NC3(CCCc4ccccc43)C2=O)CC1 (stereo unspecified)
Activity (Mus musculus [3]): 2.5 mg/kg
deltaT (Mus musculus [4]): -1.3 °C
deltaT (Mus musculus [5]): -1 °C
deltaT (Mus musculus [6]): -0.6 °C
inhibition (Mus musculus [7]): Active
Ratio (Mus musculus [8]): 50
deltaT (Mus musculus [9]): -0.8 °C
ED50 (Mus musculus [10]): 37.9 mg/kg
deltaT (Mus musculus [11]): -1.2 °C
deltaT (Mus musculus [12]): -0.7 °C
inhibition (Rattus norvegicus): Active
inhibition in vivo at 2.5 mg/kg (Mus musculus [13]): 37%
Activity (Mus musculus [14]): inactive
inhibition in vivo at 5 mg/kg (Mus musculus [15]): 45%
deltaT (Mus musculus [16]): -0.7 °C
Activity (Mus musculus [17]): inactive
ED50 (Mus musculus [18]): 19.6 mg/kg
